Measured values reported in ChEMBL document CHEMBL1142768, “2-(2-Furanyl)-7-phenyl[1,2,4]triazolo[1,5-c]pyrimidin-5-amine analogs as adenosine A2A antagonists: the successful reduction of hERG activity. Part 2” (Bioorg Med Chem Lett, 2005).
One block for each compound: values may come before it.

Experiments:
[1] = Inhibitory constant against Adenosine A2A receptor using [3H]SCH-58261 as radio ligand; design: species or system Homo sapiens
Summary of the method: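 Radioligand binding at the adenosine A2A receptor, run in duplicate; Ki reported as the mean of the duplicates.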

hERG (KCNH2) = hERG (KCNH2) (Homo sapiens, UniProt Q12809); test: Percent inhibition of hERG by rubidium efflux FLIPR assay at concentration of 5 ug/mL; format: toxicity
Rattus norvegicus [2] = test: Percent reduction of cataleptic effect in rat upon dosing at 3 mg/kg; 23/47; format: functional; design: scale not given: the % may be the effect or the level left
Rattus norvegicus [3] = test: Percent reduction of cataleptic effect in rat upon dosing at 3 mg/kg; 55/40; format: functional; design: scale not given: the % may be the effect or the level left
Rattus norvegicus [4] = test: Percent reduction of cataleptic effect in rat upon dosing at 3 mg/kg; 34/43; format: functional; design: scale not given: the % may be the effect or the level left
Rattus norvegicus [5] = test: Percent reduction of cataleptic effect in rat upon dosing at 3 mg/kg; 23/32; format: functional; design: scale not given: the % may be the effect or the level left
Rattus norvegicus [6] = test: Percent reduction of cataleptic effect in rat upon dosing at 3 mg/kg; 45/20; format: functional; design: scale not given: the % may be the effect or the level left
Rattus norvegicus [7] = test: Percent reduction of cataleptic effect in rat upon dosing at 3 mg/kg; 28/0; format: functional; design: scale not given: the % may be the effect or the level left
Rattus norvegicus [8] = test: Percent reduction of cataleptic effect in rat upon dosing at 3 mg/kg; 36/59; format: functional; design: scale not given: the % may be the effect or the level left
Rattus norvegicus [9] = test: Percent reduction of cataleptic effect in rat upon dosing at 3 mg/kg; 19/46; format: functional; design: scale not given: the % may be the effect or the level left
Rattus norvegicus [10] = test: Percent reduction of cataleptic effect in rat upon dosing at 3 mg/kg; 10/12; format: functional; design: scale not given: the % may be the effect or the level left
Rattus norvegicus [11] = test: Percent reduction of cataleptic effect in rat upon dosing at 3 mg/kg; 0/23; format: functional; design: scale not given: the % may be the effect or the level left
Rattus norvegicus [12] = test: Percent reduction of cataleptic effect in rat upon dosing at 3 mg/kg; 13/13; format: functional; design: scale not given: the % may be the effect or the level left

Chain of hERG (KCNH2) (Q12809 whole entry): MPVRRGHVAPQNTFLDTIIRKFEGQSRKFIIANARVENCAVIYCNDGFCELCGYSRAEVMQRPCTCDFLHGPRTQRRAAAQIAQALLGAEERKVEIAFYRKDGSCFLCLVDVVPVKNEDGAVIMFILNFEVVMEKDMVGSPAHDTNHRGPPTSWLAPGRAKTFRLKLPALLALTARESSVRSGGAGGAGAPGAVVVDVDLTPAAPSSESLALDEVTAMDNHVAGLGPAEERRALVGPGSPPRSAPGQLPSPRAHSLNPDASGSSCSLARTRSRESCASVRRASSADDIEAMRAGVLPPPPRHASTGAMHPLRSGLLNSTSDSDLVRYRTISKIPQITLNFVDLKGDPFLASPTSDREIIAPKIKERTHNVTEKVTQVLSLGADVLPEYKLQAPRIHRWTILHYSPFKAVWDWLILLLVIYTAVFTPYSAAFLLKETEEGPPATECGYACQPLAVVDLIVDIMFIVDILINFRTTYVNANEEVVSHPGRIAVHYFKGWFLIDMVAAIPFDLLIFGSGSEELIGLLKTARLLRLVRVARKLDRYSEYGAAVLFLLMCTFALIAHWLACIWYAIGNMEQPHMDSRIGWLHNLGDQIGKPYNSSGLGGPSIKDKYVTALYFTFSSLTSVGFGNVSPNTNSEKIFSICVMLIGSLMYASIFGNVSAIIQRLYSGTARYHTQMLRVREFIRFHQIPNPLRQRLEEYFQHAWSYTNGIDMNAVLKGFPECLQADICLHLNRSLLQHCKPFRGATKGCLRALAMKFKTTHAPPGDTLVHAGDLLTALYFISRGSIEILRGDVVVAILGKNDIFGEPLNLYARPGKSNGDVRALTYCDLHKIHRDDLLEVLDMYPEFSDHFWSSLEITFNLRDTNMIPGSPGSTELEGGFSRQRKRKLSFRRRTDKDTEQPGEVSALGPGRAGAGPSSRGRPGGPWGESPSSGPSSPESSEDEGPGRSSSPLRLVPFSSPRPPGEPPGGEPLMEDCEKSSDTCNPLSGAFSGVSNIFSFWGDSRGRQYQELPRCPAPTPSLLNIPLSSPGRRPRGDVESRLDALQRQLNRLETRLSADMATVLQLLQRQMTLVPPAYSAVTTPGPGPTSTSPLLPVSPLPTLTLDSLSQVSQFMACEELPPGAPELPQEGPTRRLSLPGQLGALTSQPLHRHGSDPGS

SMILES: Nc1nc(-c2cccc(N3CCN(C(=O)CN4CCOCC4)CC3)c2)cc2nc(-c3ccco3)nn12
Ki [1]: 0.5 nM | inhibition at 5 ug/mL (hERG (KCNH2)): 5% | Activity (Rattus norvegicus [2]): 47%

SMILES: COCCOc1cccc(N2CCN(Cc3cccc(-c4cc5nc(-c6ccco6)nn5c(N)n4)c3)CC2)c1
inhibition at 5 ug/mL (hERG (KCNH2)): 68%

SMILES: COCCOc1ccc(N2CCN(c3cccc(-c4cc5nc(-c6ccco6)nn5c(N)n4)c3)CC2)cc1
Ki [1]: 1 nM | inhibition at 5 ug/mL (hERG (KCNH2)): -4% (not active) | Activity (Rattus norvegicus [3]): 55%

SMILES: CCCCOC(=O)N1CCN(c2cccc(-c3cc4nc(-c5ccco5)nn4c(N)n3)c2)CC1
Ki [1]: 0.5 nM | inhibition at 5 ug/mL (hERG (KCNH2)): -3% (not active) | Activity (Rattus norvegicus [4]): 43%

SMILES: Nc1nc(-c2cccc(N3CCN(CCN4CCOCC4)CC3)c2)cc2nc(-c3ccco3)nn12
Ki [1]: 1.3 nM | inhibition at 5 ug/mL (hERG (KCNH2)): 13% | Activity (Rattus norvegicus [5]): 32%

SMILES: Nc1nc(-c2cccc(N3CCC4(CC3)OCCO4)c2)cc2nc(-c3ccco3)nn12
Ki [1]: 0.4 nM | inhibition at 5 ug/mL (hERG (KCNH2)): 8% | Activity (Rattus norvegicus [6]): 45%

SMILES: CC1CN(CC(=O)N2CCN(c3cccc(-c4cc5nc(-c6ccco6)nn5c(N)n4)c3)CC2)CCO1 (stereo not drawn)
Ki [1]: 0.8 nM | inhibition at 5 ug/mL (hERG (KCNH2)): -3% (not active) | Activity (Rattus norvegicus [7]): 28%

Ki [1]: 5.7 nM
SMILES: Nc1nc(-c2cccc(N3CCNCC3)c2)cc2nc(-c3ccco3)nn12

Ki [1]: 1.3 nM
SMILES: Nc1nc(-c2cccc(N3CCC(=O)CC3)c2)cc2nc(-c3ccco3)nn12

SMILES: Nc1nc(-c2cccc(CO)c2)cc2nc(-c3ccco3)nn12
inhibition at 5 ug/mL (hERG (KCNH2)): 15%

SMILES: Nc1nc(-c2cccc(N3CCC(N4CCOCC4)CC3)c2)cc2nc(-c3ccco3)nn12
Activity (Rattus norvegicus [8]): 59% | Ki [1]: 0.8 nM | inhibition at 5 ug/mL (hERG (KCNH2)): 1%

SMILES: COCCOc1cccc(N2CCN(c3cccc(-c4cc5nc(-c6ccco6)nn5c(N)n4)c3)CC2)c1
Ki [1]: 2.3 nM | inhibition at 5 ug/mL (hERG (KCNH2)): 3% | Activity (Rattus norvegicus [9]): 46%

SMILES: CC(C)(C)CNC1CCN(c2cccc(-c3cc4nc(-c5ccco5)nn4c(N)n3)c2)CC1
Ki [1]: 18 nM | inhibition at 5 ug/mL (hERG (KCNH2)): 9% | Activity (Rattus norvegicus [10]): 12%

SMILES: CC(C)OC(=O)N1CCN(c2cccc(-c3cc4nc(-c5ccco5)nn4c(N)n3)c2)CC1
Ki [1]: 1 nM | inhibition at 5 ug/mL (hERG (KCNH2)): 8% | Activity (Rattus norvegicus [11]): 23%

SMILES: COCCOc1ccc(N2CCN(Cc3cccc(-c4cc5nc(-c6ccco6)nn5c(N)n4)c3)CC2)cc1
inhibition at 5 ug/mL (hERG (KCNH2)): 81%

SMILES: CC(C)S(=O)(=O)N1CCN(c2cccc(-c3cc4nc(-c5ccco5)nn4c(N)n3)c2)CC1
Ki [1]: 0.5 nM | inhibition at 5 ug/mL (hERG (KCNH2)): 10% | Activity (Rattus norvegicus [12]): 13%
